Screens: PubChem, several laboratories
This is a sample that favours compounds with a hit; in the whole collection about 1% have one here.
MT stabilize HCS: microtubule stabilization, imaging screen. 200,000 compounds, 0.83% hits. % tubulin-high responders, % at 10 µM. HeLa tubulin immunostaining HCS, 24 h; share of cells brighter than vehicle mean+2SD;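 active = plate Z-score above 3 for both tubulin-high and condensed-nucleus cell shares, with cell loss under 80%, at 10 µM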;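 also: anti alpha tubulin signal scored within the nucleus-defined area of each cell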
TLR4-MyD88 BLA: TLR4-MyD88 interaction inhibition in cells; O00206+Q99836; HeLa CL3-4 TLR4/MyD88 BLA complementation, FRET ratio; inhibition, % at 8.4 µM; 200,000 compounds, 0.18% hits; AID 861; in the data active = inhibition above about 25%;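 also: 0% = vehicle and 100% = reference inhibitor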
TLR9-MyD88 block: TLR9-MyD88 interaction inhibition; Q9NR96+Q99836; CHO BLA complementation TLR9-MyD88, CCF4 FRET ratio; inhibition, % at 4.98 µM; 340,000 compounds, 0.21% hits; AID 504734;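 active = inhibition above the mean over all tested compounds plus 3 SD, cut at about 21% in these data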;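 also: 0% = DMSO only wells and 100% = clavulanate BLA inhibitor control wells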
Hsp70 activator: Hsp70 transcriptional activation, primary screen. activation, % at 10 µM. 200,000 compounds, 0.04% hits. AID 1203. HeLa Hsp70 promoter luciferase reporter, luminescence; scaled: vehicle 0, proteasome-inhibitor control 100%;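 active = activation above the mean across all tested compounds plus 3 SD, cutoff set per campaign, cut at about 5.5% in these data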;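 also: 100% = MG132 at 30 µM as the positive control and 0% = DMSO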
bCat nuc transl: modulators of beta-catenin nuclear translocation; HeLa beta-catenin nuclear translocation, immunofluorescence imaging; nuclear translocation activity, % at 5 µM; 190,000 compounds, 0.3% hits;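 active = nuclear translocation activity above 50% at 5 µM, with a well cell count of 50 or more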;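 also: per-cell ratio of nuclear to cytoplasmic median beta-catenin stain intensity; plate controls were DMSO negative control for no effect and GSK-3 inhibitor IX positive control for full effect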
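Technique: fluorescence imaging of beta-catenin antibody stain plus DAPI / Material: human HeLa cell line / Incubation: compound treatment 24 h, 37°C, 5% CO2 / Read-out basis: % activation of per-cell nuclear versus cytoplasmic median beta-catenin signal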
NOD2 RIPK2 PPI: blocks binding of human NOD2 to RIPK2 | 360,000 compounds, 0.38% hits | CHO BLA complementation NOD2-RIPK2, CCF4 ratio | inhibition, % at 4.98 µM | O43353; in the data active = inhibition above about 21%;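 also: 0% = vehicle only and 100% = reference blocker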
Target sequence (O43353 whole entry, looked up): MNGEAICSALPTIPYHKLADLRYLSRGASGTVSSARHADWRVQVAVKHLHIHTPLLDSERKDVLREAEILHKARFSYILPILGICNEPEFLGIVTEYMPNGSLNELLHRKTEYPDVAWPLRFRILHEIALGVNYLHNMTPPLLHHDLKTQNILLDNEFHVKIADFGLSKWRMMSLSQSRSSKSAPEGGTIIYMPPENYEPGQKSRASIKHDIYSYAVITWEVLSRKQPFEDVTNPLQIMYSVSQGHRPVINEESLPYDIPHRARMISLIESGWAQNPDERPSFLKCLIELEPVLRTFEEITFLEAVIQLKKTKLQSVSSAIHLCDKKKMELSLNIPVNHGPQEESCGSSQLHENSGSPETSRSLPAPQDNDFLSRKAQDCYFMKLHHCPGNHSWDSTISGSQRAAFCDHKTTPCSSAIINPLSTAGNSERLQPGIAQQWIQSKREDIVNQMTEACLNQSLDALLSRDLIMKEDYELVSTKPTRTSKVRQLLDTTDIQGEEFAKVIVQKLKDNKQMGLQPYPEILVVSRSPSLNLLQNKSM
Numbers without * were called inactive; nt = not tested or not shown.

SMILES	MT stabilize HCS	TLR4-MyD88 BLA	TLR9-MyD88 block	Hsp70 activator	bCat nuc transl	NOD2 RIPK2 PPI
COC(=O)c1ccc(C)c(NS(=O)(=O)c2ccc3c(c2)OCCO3)c1	21*	0	6	0	7	-12
CCCCN(C(=O)CC1CCCC1)c1c(N)n(Cc2ccccc2)c(=O)[nH]c1=O	nt	nt	3	nt	nt	-8
O=C(OCC(=O)N1N=C(c2ccc(Cl)cc2)CC1c1ccco1)c1cccnc1 (stereo unspecified)	nt	nt	-11	nt	nt	-2
CC(=O)Nc1ccc(S(=O)(=O)NC2(C(F)(F)F)NC(=O)N(c3ccc(C)cc3)C2=O)cc1 (stereo unspecified)	nt	nt	0	nt	nt	-13
CN(C)C(=O)COC(=O)c1ccccc1OCC(=O)Nc1ccc(SC(F)F)cc1	3	7	-7	0	-1	6
COc1cc(/C=C/C(=O)c2ccc3c(c2)OCCO3)cc(Br)c1OCC(=O)N(C)C	nt	nt	11	nt	nt	16
COCc1cn(CC(C)n2c(=O)c3ccccc3n2Cc2cc(C(C)C)no2)nn1 (stereo unspecified)	nt	nt	nt	nt	nt	2
COc1ccc(-n2nnnc2/C=C\Nc2ccccc2C(=O)c2ccccc2)cc1	21*	-4	-2	0	62*	7
Cc1cc(C)c(CSc2ncnc3nc[nH]c23)c(C)c1	2	-3	-1	0	56*	-1
Cc1cn([C@H]2C[C@H](O)[C@@H](/C=C/C(=O)NCc3ccccc3)O2)c(=O)[nH]c1=O	nt	nt	nt	nt	nt	-4
CC1=C(C(=O)Nc2ccc(F)cc2)C(c2ccc(C)o2)C2=C(CC(C)(C)CC2=O)N1 (stereo unspecified)	6	-3	-2	0	-1	-12
Nc1cccc(N=[N+]([O-])c2cccc(N)c2)c1	nt	nt	3	nt	nt	-19
COc1ccc(-c2nn(-c3ccccc3)cc2C(=O)NC2CCCCC2C)cc1 (stereo unspecified)	nt	nt	6	nt	nt	-6
Nc1c(C(=O)Nc2ccccc2)sc2nc(-c3cccnc3)ccc12	nt	nt	nt	nt	0	nt
O=C1c2cc(Br)ccc2N(Cc2ccc(Br)cc2)S(=O)(=O)C1c1cc(Cl)c(Cl)cc1[N+](=O)[O-] (stereo unspecified)	nt	nt	-2	nt	nt	-12
CCOc1ccc(C(=O)NC(=S)Nc2cccc(S(=O)(=O)NC3=NCCC3)c2)cc1	17*	11	-2	0	24	12
CCOc1cccc(C2NC(=S)NC(C)=C2C(=O)Nc2ccccc2)c1 (stereo unspecified)	14*	5	-10	0	1	8
Cc1cc(NC(=O)CCSc2nc(-c3ccco3)cc(C(F)(F)F)n2)no1	3	-3	-3	0	-2	8
Cc1cccc(N2CCN(C(=O)c3ccc4ncsc4c3)CC2)c1C	43*	-2	-2	0	150*	-7
COC(C(=O)N/N=C(\C)c1ccc(O)cc1)c1ccccc1 (stereo unspecified)	nt	nt	-11	nt	nt	-3
Cc1cc(C)cc(Nc2c3c(nc4ncnn24)CCC3)c1	12*	0	-8	0	0	0
Cc1nc2c(sc3nc4c(cc32)COC(C)(C)C4)c(=O)n1CC(=O)NCc1ccco1	28*	2	-1	1	nt	10
O=C(NCCCn1ccnc1)C1CCCN(S(=O)(=O)c2ccc(F)cc2)C1 (stereo unspecified)	nt	nt	-1	nt	nt	1
C=CCOc1ccc2nc(NC(=O)OC)[nH]c2c1	38*	0	10	1	109*	8
COc1ccc(-c2cc(C(F)F)n3ncc(C(=O)N4CCc5ccccc54)c3n2)cc1	26*	1	0	0	6	-4
CC(=O)C1=C(C)OC(N)=C(C#N)C1c1cccnc1 (stereo unspecified)	2	0	5	0	-1	-6
CN1CCN(NC(=O)c2cc(-c3ccc(Cl)s3)nc3ccccc23)CC1	nt	nt	-8	nt	nt	3
CCOc1ccc(NCc2nnc(SCC(=O)Nc3cc(C)on3)n2-c2ccccc2OC)cc1	24*	-7	2	0	1	-13
COC(=O)c1ccc(Oc2cc(C)nc(SC)n2)cc1	51*	10	14	0	8	5
CCOC(CNC(=O)CN1C(=O)COc2ccc(S(=O)(=O)N3CCCC3)cc21)OCC	nt	nt	-6	nt	nt	3
